Source: ChEMBL document CHEMBL3797028, “Novel S1P1 receptor agonists - Part 4: Alkylaminomethyl substituted aryl head groups” (Eur J Med Chem, 2016)

Assays:
[1] = molecular target: Sphingosine 1-phosphate receptor 1 (Homo sapiens, UniProt P21453); assay: Agonist activity at human recombinant S1PR1 expressed in CHO cell membranes assessed as [35S]GTPgammaS binding preincubated for 30 mins followed by [35S]GTPgammaS addition measured after 1 hr by topcount analysis
[2] = Selectivity ratio of EC50 for human recombinant S1PR3 expressed in CHO cell membranes to EC50 for human recombinant S1PR1 expressed in CHO cell membranes; format: cell-based
Procedure, shortened: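 Compound and membranes are pre-incubated 30 min at rt, then incubated 1 h at rt, filtered and counted. EC50 is the concentration giving 50% of S1P-defined specific binding, as the geometric mean of ≥3 independent duplicate runs. Ratio = EC50 S1PR3/EC50 S1PR1.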

[3] = molecular target: Sphingosine 1-phosphate receptor 3 (Homo sapiens, UniProt Q99500); assay: Agonist activity at human recombinant S1PR3 expressed in CHO cell membranes assessed as [35S]GTPgammaS binding preincubated for 30 mins followed by [35S]GTPgammaS addition measured after 1 hr by topcount analysis; format: functional
Procedure, shortened: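 Membranes from CHO cells expressing recombinant human S1P1 or S1P3 were used. Buffer was 20 mM Hepes pH 7.4, 100 mM NaCl, 5 mM MgCl2, 0.1% fatty-acid-free BSA, 2.5% DMSO and 50 pM 35S-GTPgammaS. GDP was […] for S1P3. Compound was preincubated 30 min at rt, then incubated 1 h at rt with 35S-GTPgammaS. Bound label was collected by filtration and counted. Specific binding was taken against 10 uM S1P. EC50 was the 50%-of-specific-binding concentration, reported as the geometric mean of at least three independent duplicate runs.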

Chain of Sphingosine 1-phosphate receptor 1 (P21453 whole entry): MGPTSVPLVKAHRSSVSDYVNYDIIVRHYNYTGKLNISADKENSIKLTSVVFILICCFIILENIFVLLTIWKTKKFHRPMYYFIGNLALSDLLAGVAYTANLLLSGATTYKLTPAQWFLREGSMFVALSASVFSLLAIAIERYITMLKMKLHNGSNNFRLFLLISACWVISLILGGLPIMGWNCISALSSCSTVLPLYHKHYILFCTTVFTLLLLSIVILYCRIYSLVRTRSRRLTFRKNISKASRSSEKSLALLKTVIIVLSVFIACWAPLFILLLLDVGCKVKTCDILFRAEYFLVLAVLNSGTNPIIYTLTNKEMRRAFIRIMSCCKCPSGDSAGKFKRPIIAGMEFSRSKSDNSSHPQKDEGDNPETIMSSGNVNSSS
Chain of Sphingosine 1-phosphate receptor 3 (Q99500 whole entry): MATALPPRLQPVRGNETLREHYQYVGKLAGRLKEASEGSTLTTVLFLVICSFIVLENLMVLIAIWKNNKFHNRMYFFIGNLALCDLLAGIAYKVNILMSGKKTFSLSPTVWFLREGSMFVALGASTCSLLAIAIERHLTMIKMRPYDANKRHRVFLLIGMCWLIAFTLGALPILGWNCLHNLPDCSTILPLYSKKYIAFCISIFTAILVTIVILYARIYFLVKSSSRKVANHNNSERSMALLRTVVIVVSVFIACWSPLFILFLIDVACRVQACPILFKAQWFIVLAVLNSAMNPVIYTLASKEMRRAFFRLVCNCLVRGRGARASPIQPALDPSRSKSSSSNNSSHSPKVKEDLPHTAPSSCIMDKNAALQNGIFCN

Molecule `CCCc1cc(CN(C)CC(C)C)cc(-c2nc(-c3cc(C)c(OC[C@@H](O)CNC(=O)CO)c(CC)c3)no2)c1` has an EC50 [1] of 2.8 nM, a Ratio EC50 [2] of under 2 and an EC50 [3] of 3.5 nM.
Work on `CCCCN(C)Cc1ccc(-c2nc(-c3cc(C)c(OC[C@@H](O)CNC(=O)CO)c(CC)c3)no2)cc1C` yielded an EC50 [1] of 5.3 nM, a Ratio EC50 [2] of 66 and an EC50 [3] of 350 nM.
`CCc1cc(-c2noc(-c3cc(CN(C)CC(C)C)ccc3C)n2)cc(C)c1OC[C@@H](O)CNC(=O)CO` gave an EC50 [1] of 490 nM, a Ratio EC50 [2] of over 20 and an EC50 [3] of over 10000 nM.
Work on `CCc1cc(-c2noc(-c3sc(CN(C)C)c(C)c3C)n2)cc(C)c1OC[C@@H](O)CNC(=O)CO` yielded an EC50 [1] of 6.4 nM, a Ratio EC50 [2] of 687 and an EC50 [3] of 4400 nM.
`CCCCN(C)Cc1cc(-c2nc(-c3cc(C)c(OC[C@@H](O)CNC(=O)CO)c(CC)c3)no2)cc(C)n1` showed an EC50 [1] of 4.3 nM, a Ratio EC50 [2] of 349 and an EC50 [3] of 1500 nM.
With `CCc1cc(-c2noc(-c3ccc(CN(C)CC)s3)n2)cc(C)c1OC[C@@H](O)CNC(=O)CO` the EC50 [1] was 6.8 nM, the Ratio EC50 [2] was 676 and the EC50 [3] was 4600 nM.
With `CCc1cc(-c2nc(-c3cc(C)c(CCC(=O)NCCO)c(CC)c3)no2)cnc1N(C)C(C)C` the EC50 [1] was 5.1 nM.
`CCc1cc(-c2noc(-c3cc(C)cc(CNCC(C)C)c3)n2)cc(C)c1OC[C@@H](O)CNC(=O)CO` showed an EC50 [1] of 15 nM, a Ratio EC50 [2] of 140 and an EC50 [3] of 2100 nM.
`CCc1cc(-c2noc(-c3ccc(CN(C)C)cc3C)n2)cc(C)c1OC[C@@H](O)CNC(=O)CO` gave an EC50 [1] of 230 nM, a Ratio EC50 [2] of over 43 and an EC50 [3] of over 10000 nM.
`CCCN(C)Cc1cc(-c2nc(-c3cc(C)c(OC[C@@H](O)CNC(=O)CO)c(CC)c3)no2)cc(C)n1` showed an EC50 [1] of 8.5 nM, a Ratio EC50 [2] of 102 and an EC50 [3] of 870 nM.
Work on `CCCN(C)Cc1sc(-c2nc(-c3cc(C)c(OC[C@@H](O)CNC(=O)CO)c(CC)c3)no2)cc1C` yielded an EC50 [1] of 0.6 nM, a Ratio EC50 [2] of 200 and an EC50 [3] of 120 nM.
`CCCCN(C)Cc1sc(-c2nc(-c3cc(C)c(OC[C@@H](O)CNC(=O)CO)c(CC)c3)no2)cc1C` showed an EC50 [1] of 0.7 nM, a Ratio EC50 [2] of 171 and an EC50 [3] of 120 nM.
With `CCCCN(C)Cc1cc(-c2nc(-c3cc(C)c(OC[C@@H](O)CNC(=O)CO)c(CC)c3)no2)ccc1C` the EC50 [1] was 310 nM, the Ratio EC50 [2] was 9 and the EC50 [3] was 2900 nM.
For `CCc1cc(-c2noc(-c3ccc(C)c(CN(C)C)c3)n2)cc(C)c1OC[C@@H](O)CNC(=O)CO`, the EC50 [1] was 385 nM, the Ratio EC50 [2] was over 26 and the EC50 [3] was over 10000 nM.
Molecule `CCc1cc(-c2noc(-c3ccc(CNCC(C)C)c(C)c3)n2)cc(C)c1OC[C@@H](O)CNC(=O)CO` has an EC50 [1] of 270 nM, a Ratio EC50 [2] of over 37 and an EC50 [3] of over 10000 nM.
Work on `CCc1cc(-c2noc(-c3cc(C)c(CNC)s3)n2)cc(C)c1OC[C@@H](O)CNC(=O)CO` yielded an EC50 [1] of 14 nM, a Ratio EC50 [2] of over 714 and an EC50 [3] of over 10000 nM.
`CCc1cc(-c2noc(-c3cc(C)c(CN(C)CC)s3)n2)cc(C)c1OC[C@@H](O)CNC(=O)CO` gave an EC50 [1] of 1.3 nM, a Ratio EC50 [2] of 115 and an EC50 [3] of 150 nM.
For `CCc1cc(-c2noc(-c3cc(C)c(C=O)s3)n2)cc(C)c1OC[C@@H](O)CNC(=O)CO`, the EC50 [1] was 26 nM and the EC50 [3] was over 10000 nM.
With `CCc1cc(-c2noc(-c3ccc(CN4CCCC4)c(C)c3)n2)cc(C)c1OC[C@@H](O)CNC(=O)CO` the EC50 [1] was 50 nM, the Ratio EC50 [2] was 62 and the EC50 [3] was 3100 nM.
Molecule `CCc1cc(-c2nnc(-c3cc(C)nc(N(CC)CC)c3)o2)cc(C)c1OC[C@@H](O)CNC(=O)CO` has an EC50 [1] of 7.9 nM.
Work on `CCc1cc(-c2noc(-c3cc(C)c(CN(C)CCO)s3)n2)cc(C)c1OC[C@@H](O)CNC(=O)CO` yielded an EC50 [1] of 2.8 nM, a Ratio EC50 [2] of 607 and an EC50 [3] of 1700 nM.
Molecule `CCCN(C)Cc1cc(C)cc(-c2nc(-c3cc(C)c(OC[C@@H](O)CNC(=O)CO)c(CC)c3)no2)c1` has an EC50 [1] of 4.1 nM, a Ratio EC50 [2] of 93 and an EC50 [3] of 380 nM.
In the case of `CCc1cc(-c2noc(-c3ccc(CNC)cc3)n2)cc(C)c1OC[C@@H](O)CNC(=O)CO`, the EC50 [1] is reported as 2090 nM, the Ratio EC50 [2] is reported as over 4.8 and the EC50 [3] is reported as over 10000 nM.
For `CCc1cc(-c2noc(-c3cc(C)c(CNCC(C)C)s3)n2)cc(C)c1OC[C@@H](O)CNC(=O)CO`, the EC50 [1] was 20 nM, the Ratio EC50 [2] was 70 and the EC50 [3] was 1400 nM.
`CCCN(C)Cc1cc(-c2nc(-c3cc(C)c(OC[C@@H](O)CNC(=O)CO)c(CC)c3)no2)ccc1C` showed an EC50 [1] of 305 nM, a Ratio EC50 [2] of 14 and an EC50 [3] of 4300 nM.
Work on `CCc1cc(-c2noc(-c3ccc(CN(CC)CC)c(C)c3)n2)cc(C)c1OC[C@@H](O)CNC(=O)CO` yielded an EC50 [1] of 10 nM, a Ratio EC50 [2] of 56 and an EC50 [3] of 560 nM.
Molecule `CCc1cc(-c2noc(-c3ccc(CN(C)C)s3)n2)cc(C)c1OC[C@@H](O)CNC(=O)CO` has an EC50 [1] of 5.4 nM, a Ratio EC50 [2] of over 1850 and an EC50 [3] of over 10000 nM.
Molecule `CCCNCc1cccc(-c2nc(-c3cc(C)c(OC[C@@H](O)CNC(=O)CO)c(CC)c3)no2)c1` has an EC50 [1] of 305 nM, a Ratio EC50 [2] of over 33 and an EC50 [3] of over 10000 nM.
`CCc1cc(-c2noc(-c3cc(C)nc(CN(C)C)c3)n2)cc(C)c1OC[C@@H](O)CNC(=O)CO` gave an EC50 [1] of 40 nM, a Ratio EC50 [2] of over 250 and an EC50 [3] of over 10000 nM.
In the case of `CCc1cc(-c2nc(-c3cc(C)c(OC[C@@H](O)CNC(=O)CO)c(CC)c3)no2)sc1CN(C)C`, the EC50 [1] is reported as 0.3 nM, the Ratio EC50 [2] is reported as 150 and the EC50 [3] is reported as 45 nM.
`CCc1cc(CN(C)CC(C)C)cc(-c2nc(-c3cc(C)c(OC[C@@H](O)CNC(=O)CO)c(CC)c3)no2)c1` gave an EC50 [1] of 1.1 nM, a Ratio EC50 [2] of 7 and an EC50 [3] of 8 nM.
For `CCNCc1ccc(-c2nc(-c3cc(C)c(OC[C@@H](O)CNC(=O)CO)c(CC)c3)no2)s1`, the EC50 [1] was 293 nM, the Ratio EC50 [2] was over 34 and the EC50 [3] was over 10000 nM.
Work on `CCc1cc(-c2noc(-c3ccc(CNC)s3)n2)cc(C)c1OC[C@@H](O)CNC(=O)CO` yielded an EC50 [1] of 189 nM, a Ratio EC50 [2] of over 53 and an EC50 [3] of over 10000 nM.
Work on `CCc1cc(-c2noc(-c3ccc(C)c(CNCC(C)C)c3)n2)cc(C)c1OC[C@@H](O)CNC(=O)CO` yielded an EC50 [1] of 2350 nM, a Ratio EC50 [2] of over 4 and an EC50 [3] of over 10000 nM.
`CCCN(C)Cc1sc(-c2nc(-c3cc(C)c(OC[C@@H](O)CNC(=O)CO)c(CC)c3)no2)c(C)c1C` showed an EC50 [1] of 14 nM, a Ratio EC50 [2] of 26 and an EC50 [3] of 370 nM.
In the case of `CCc1cc(-c2noc(-c3cc(C)nc(CN(CC)CC)c3)n2)cc(C)c1OC[C@@H](O)CO`, the EC50 [1] is reported as 110 nM.
With `CCCN(C)Cc1sc(-c2nc(-c3cc(C)c(OC[C@@H](O)CNC(=O)CO)c(CC)c3)no2)cc1CC` the EC50 [1] was 0.5 nM, the Ratio EC50 [2] was 40 and the EC50 [3] was 20 nM.
For `CCc1cc(-c2nc(-c3cc(C)c(OC[C@@H](O)CNC(=O)CO)c(CC)c3)no2)ccc1CN(CC)CC`, the EC50 [1] was 1 nM, the Ratio EC50 [2] was 210 and the EC50 [3] was 210 nM.
For `CCc1cc(-c2noc(-c3cc(C)c(CN(C)C)c(C)c3)n2)cc(C)c1OC[C@@H](O)CNC(=O)CO`, the EC50 [1] was 69 nM, the Ratio EC50 [2] was over 80 and the EC50 [3] was 5500 nM.
Work on `CCc1cc(-c2noc(-c3cc(CN(C)CC(C)C)cc(C(C)C)c3)n2)cc(C)c1OC[C@@H](O)CNC(=O)CO` yielded an EC50 [1] of 1.1 nM, a Ratio EC50 [2] of under 2 and an EC50 [3] of 1.4 nM.
For `CCc1cc(-c2noc(-c3cc(C)c(CN(C)CCN(C)C)s3)n2)cc(C)c1OC[C@@H](O)CNC(=O)CO`, the EC50 [1] was 155 nM, the Ratio EC50 [2] was over 64 and the EC50 [3] was over 10000 nM.
With `CCc1cc(-c2noc(-c3ccc(CN(C)C)cc3)n2)cc(C)c1OC[C@@H](O)CNC(=O)CO` the EC50 [1] was 160 nM, the Ratio EC50 [2] was over 62 and the EC50 [3] was over 10000 nM.
For `CCc1cc(-c2noc(-c3ccc(CN(C)C)c(C)c3)n2)cc(C)c1OC[C@@H](O)CNC(=O)CO`, the EC50 [3] was 3200 nM.
